ChEMBL document CHEMBL5058577, “EUbOPEN Chemogenomics Library 2 (Multiplex)” (2022)

System: U2OS
Assay: Multiplex assay against U2OS
Type: toxicity, cell-based
Settings: human
How it was run: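 Values for tubulin, mitochondrial-mass and membrane-permeability phenotypes are per cents of cells with healthy nuclei. These cells were identified by CellPathfinder machine-learning gating of live cells that had been stained at seeding with Hoechst33342, BioTracker Green Microtubule Cytoskeleton Dye, MitoTracker Red and Annexin V Alexa Fluor 680 and imaged on a CQ1 microscope at 37°C and 5% CO2 after compound addition. The gating first set Hoechst high-intensity objects apart from normal cells, then split normal cells into healthy, pyknosed or fragmented nuclei, and pyknosed cells into mitotic or apoptotic.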

[1] = 12 h, 1 µM, compound concentration 1 uM, replicate 1
[2] = 12 h, 1 µM, compound concentration 1 uM, replicate 2
[3] = 12 h, 10 µM, compound concentration 10 uM, replicate 1
[4] = 12 h, 10 µM, compound concentration 10 uM, replicate 2
[5] = 24 h, 1 µM, compound concentration 1 uM, replicate 1
[6] = 24 h, 1 µM, compound concentration 1 uM, replicate 2
[7] = 24 h, 10 µM, compound concentration 10 uM, replicate 1
[8] = 24 h, 10 µM, compound concentration 10 uM, replicate 2
[9] = 48 h, 1 µM, compound concentration 1 uM, replicate 1
[10] = 48 h, 1 µM, compound concentration 1 uM, replicate 2
[11] = 48 h, 10 µM, compound concentration 10 uM, replicate 1
[12] = 48 h, 10 µM, compound concentration 10 uM, replicate 2

Nc1nc(CC(=O)Nc2ccc(CCNC[C@H](O)c3ccccc3)cc2)cs1 [MIRABEGRON]
Population Apoptotic (%) [1]: 86%
Population Fragmented Nuclei (%) [1]: 24%
Population Healthy Nuclei (%) [1]: 62%
Population Hoechst High Intensity Objects (%) [1]: 1%
Population Membrane Permeable-Phenotype (%) [1]: 6%
Population Mitochondria Different-Phenotype (%) [1]: 3%
Population Mitotic Cells (%) [1]: 13%
Population Normal (%) [1]: 98%
Population Pyknosed Nuclei (%) [1]: 12%
Population Tubulin-Different-Phenotype (%) [1]: 4%
Total Cell Count [1]: 240
Population Apoptotic (%) [2]: 100%
Population Fragmented Nuclei (%) [2]: 13%
Population Healthy Nuclei (%) [2]: 74%
Population Hoechst High Intensity Objects (%) [2]: 0%
Population Membrane Permeable-Phenotype (%) [2]: 5%
Population Mitochondria Different-Phenotype (%) [2]: 2%
Population Mitotic Cells (%) [2]: 0%
Population Normal (%) [2]: 99%
Population Tubulin-Different-Phenotype (%) [2]: 5%
Total Cell Count [2]: 107
Population Apoptotic (%) [3]: 86%
Population Fragmented Nuclei (%) [3]: 18%
Population Healthy Nuclei (%) [3]: 70%
Population Hoechst High Intensity Objects (%) [3]: 1%
Population Membrane Permeable-Phenotype (%) [3]: 6%
Population Mitochondria Different-Phenotype (%) [3]: 2%
Population Mitotic Cells (%) [3]: 13%
Population Normal (%) [3]: 98%
Population Pyknosed Nuclei (%) [3]: 11%
Population Tubulin-Different-Phenotype (%) [3]: 4%
Total Cell Count [3]: 319
Population Apoptotic (%) [4]: 66%
Population Fragmented Nuclei (%) [4]: 21%
Population Healthy Nuclei (%) [4]: 71%
Population Hoechst High Intensity Objects (%) [4]: 0%
Population Membrane Permeable-Phenotype (%) [4]: 7%
Population Mitochondria Different-Phenotype (%) [4]: 3%
Population Mitotic Cells (%) [4]: 33%
Population Normal (%) [4]: 99%
Population Pyknosed Nuclei (%) [4]: 6%
Population Tubulin-Different-Phenotype (%) [4]: 1%
Total Cell Count [4]: 136
Population Apoptotic (%) [5]: 82%
Population Fragmented Nuclei (%) [5]: 21%
Population Healthy Nuclei (%) [5]: 70%
Population Hoechst High Intensity Objects (%) [5]: 2%
Population Membrane Permeable-Phenotype (%) [5]: 4%
Population Mitochondria Different-Phenotype (%) [5]: 2%
Population Mitotic Cells (%) [5]: 17%
Population Normal (%) [5]: 97%
Population Pyknosed Nuclei (%) [5]: 8%
Population Tubulin-Different-Phenotype (%) [5]: 3%
Total Cell Count [5]: 289
Population Apoptotic (%) [6]: 58%
Population Fragmented Nuclei (%) [6]: 11%
Population Healthy Nuclei (%) [6]: 79%
Population Hoechst High Intensity Objects (%) [6]: 0%
Population Membrane Permeable-Phenotype (%) [6]: 9%
Population Mitochondria Different-Phenotype (%) [6]: 3%
Population Mitotic Cells (%) [6]: 41%
Population Normal (%) [6]: 99%
Population Pyknosed Nuclei (%) [6]: 9%
Population Tubulin-Different-Phenotype (%) [6]: 7%
Total Cell Count [6]: 125
Population Apoptotic (%) [7]: 86%
Population Fragmented Nuclei (%) [7]: 17%
Population Healthy Nuclei (%) [7]: 75%
Population Hoechst High Intensity Objects (%) [7]: 1%
Population Membrane Permeable-Phenotype (%) [7]: 5%
Population Mitochondria Different-Phenotype (%) [7]: 3%
Population Mitotic Cells (%) [7]: 13%
Population Normal (%) [7]: 98%
Population Pyknosed Nuclei (%) [7]: 7%
Population Tubulin-Different-Phenotype (%) [7]: 3%
Total Cell Count [7]: 405
Population Apoptotic (%) [8]: 76%
Population Fragmented Nuclei (%) [8]: 20%
Population Healthy Nuclei (%) [8]: 71%
Population Membrane Permeable-Phenotype (%) [8]: 9%
Population Mitochondria Different-Phenotype (%) [8]: 5%
Population Mitotic Cells (%) [8]: 23%
Population Tubulin-Different-Phenotype (%) [8]: 4%
Total Cell Count [8]: 167
Population Apoptotic (%) [9]: 84%
Population Fragmented Nuclei (%) [9]: 17%
Population Healthy Nuclei (%) [9]: 72%
Population Hoechst High Intensity Objects (%) [9]: 2%
Population Membrane Permeable-Phenotype (%) [9]: 4%
Population Mitochondria Different-Phenotype (%) [9]: 3%
Population Mitotic Cells (%) [9]: 15%
Population Normal (%) [9]: 97%
Population Pyknosed Nuclei (%) [9]: 9%
Population Tubulin-Different-Phenotype (%) [9]: 3%
Total Cell Count [9]: 394
Population Apoptotic (%) [10]: 78%
Population Fragmented Nuclei (%) [10]: 12%
Population Healthy Nuclei (%) [10]: 74%
Population Membrane Permeable-Phenotype (%) [10]: 8%
Population Mitotic Cells (%) [10]: 21%
Population Pyknosed Nuclei (%) [10]: 13%
Population Tubulin-Different-Phenotype (%) [10]: 7%
Total Cell Count [10]: 179
Population Apoptotic (%) [11]: 87%
Population Fragmented Nuclei (%) [11]: 14%
Population Healthy Nuclei (%) [11]: 74%
Population Hoechst High Intensity Objects (%) [11]: 2%
Population Membrane Permeable-Phenotype (%) [11]: 5%
Population Mitochondria Different-Phenotype (%) [11]: 2%
Population Mitotic Cells (%) [11]: 12%
Population Normal (%) [11]: 97%
Population Pyknosed Nuclei (%) [11]: 10%
Population Tubulin-Different-Phenotype (%) [11]: 2%
Total Cell Count [11]: 534
Population Apoptotic (%) [12]: 70%
Population Healthy Nuclei (%) [12]: 78%
Population Membrane Permeable-Phenotype (%) [12]: 3%
Population Mitochondria Different-Phenotype (%) [12]: 3%
Population Mitotic Cells (%) [12]: 29%
Population Pyknosed Nuclei (%) [12]: 7%
Population Tubulin-Different-Phenotype (%) [12]: 1%
Total Cell Count [12]: 232

COc1cc(C(=O)N2CC[C@@H](O)[C@@H](N)C2)cc2nc(-c3cc4ccccc4n3CC3CC3)n(C)c12.Cl
Population Apoptotic (%) [1]: 50%
Population Fragmented Nuclei (%) [1]: 32%
Population Healthy Nuclei (%) [1]: 53%
Population Hoechst High Intensity Objects (%) [1]: 4%
Population Membrane Permeable-Phenotype (%) [1]: 38%
Population Mitochondria Different-Phenotype (%) [1]: 16%
Population Mitotic Cells (%) [1]: 50%
Population Normal (%) [1]: 95%
Population Pyknosed Nuclei (%) [1]: 14%
Population Tubulin-Different-Phenotype (%) [1]: 29%
Total Cell Count [1]: 223
Population Apoptotic (%) [2]: 75%
Population Fragmented Nuclei (%) [2]: 15%
Population Healthy Nuclei (%) [2]: 75%
Population Hoechst High Intensity Objects (%) [2]: 1%
Population Membrane Permeable-Phenotype (%) [2]: 20%
Population Mitochondria Different-Phenotype (%) [2]: 18%
Population Mitotic Cells (%) [2]: 25%
Population Normal (%) [2]: 98%
Population Pyknosed Nuclei (%) [2]: 8%
Population Tubulin-Different-Phenotype (%) [2]: 15%
Total Cell Count [2]: 92
Population Apoptotic (%) [3]: 68%
Population Fragmented Nuclei (%) [3]: 23%
Population Healthy Nuclei (%) [3]: 38%
Population Hoechst High Intensity Objects (%) [3]: 6%
Population Membrane Permeable-Phenotype (%) [3]: 75%
Population Mitochondria Different-Phenotype (%) [3]: 88%
Population Mitotic Cells (%) [3]: 31%
Population Normal (%) [3]: 93%
Population Pyknosed Nuclei (%) [3]: 37%
Population Tubulin-Different-Phenotype (%) [3]: 96%
Total Cell Count [3]: 208
Population Apoptotic (%) [4]: 56%
Population Fragmented Nuclei (%) [4]: 16%
Population Healthy Nuclei (%) [4]: 61%
Population Hoechst High Intensity Objects (%) [4]: 5%
Population Membrane Permeable-Phenotype (%) [4]: 79%
Population Mitochondria Different-Phenotype (%) [4]: 91%
Population Mitotic Cells (%) [4]: 44%
Population Normal (%) [4]: 94%
Population Pyknosed Nuclei (%) [4]: 22%
Population Tubulin-Different-Phenotype (%) [4]: 94%
Total Cell Count [4]: 120
Population Apoptotic (%) [5]: 78%
Population Fragmented Nuclei (%) [5]: 28%
Population Healthy Nuclei (%) [5]: 54%
Population Hoechst High Intensity Objects (%) [5]: 3%
Population Membrane Permeable-Phenotype (%) [5]: 19%
Population Mitochondria Different-Phenotype (%) [5]: 14%
Population Mitotic Cells (%) [5]: 21%
Population Normal (%) [5]: 96%
Population Pyknosed Nuclei (%) [5]: 17%
Population Tubulin-Different-Phenotype (%) [5]: 12%
Total Cell Count [5]: 243
Population Apoptotic (%) [6]: 75%
Population Fragmented Nuclei (%) [6]: 18%
Population Healthy Nuclei (%) [6]: 69%
Population Hoechst High Intensity Objects (%) [6]: 2%
Population Membrane Permeable-Phenotype (%) [6]: 17%
Population Mitochondria Different-Phenotype (%) [6]: 18%
Population Mitotic Cells (%) [6]: 25%
Population Normal (%) [6]: 97%
Population Pyknosed Nuclei (%) [6]: 11%
Population Tubulin-Different-Phenotype (%) [6]: 17%
Total Cell Count [6]: 109
Population Apoptotic (%) [7]: 84%
Population Fragmented Nuclei (%) [7]: 25%
Population Healthy Nuclei (%) [7]: 35%
Population Hoechst High Intensity Objects (%) [7]: 4%
Population Membrane Permeable-Phenotype (%) [7]: 57%
Population Mitochondria Different-Phenotype (%) [7]: 88%
Population Mitotic Cells (%) [7]: 15%
Population Normal (%) [7]: 95%
Population Pyknosed Nuclei (%) [7]: 38%
Population Tubulin-Different-Phenotype (%) [7]: 78%
Total Cell Count [7]: 222
Population Apoptotic (%) [8]: 71%
Population Fragmented Nuclei (%) [8]: 26%
Population Healthy Nuclei (%) [8]: 48%
Population Membrane Permeable-Phenotype (%) [8]: 50%
Population Mitochondria Different-Phenotype (%) [8]: 85%
Population Mitotic Cells (%) [8]: 28%
Population Pyknosed Nuclei (%) [8]: 25%
Population Tubulin-Different-Phenotype (%) [8]: 90%
Total Cell Count [8]: 133
Population Apoptotic (%) [9]: 82%
Population Fragmented Nuclei (%) [9]: 23%
Population Healthy Nuclei (%) [9]: 61%
Population Hoechst High Intensity Objects (%) [9]: 2%
Population Membrane Permeable-Phenotype (%) [9]: 9%
Population Mitochondria Different-Phenotype (%) [9]: 5%
Population Mitotic Cells (%) [9]: 17%
Population Normal (%) [9]: 97%
Population Pyknosed Nuclei (%) [9]: 15%
Population Tubulin-Different-Phenotype (%) [9]: 5%
Total Cell Count [9]: 304
Population Apoptotic (%) [10]: 76%
Population Membrane Permeable-Phenotype (%) [10]: 17%
Population Mitochondria Different-Phenotype (%) [10]: 11%
Population Mitotic Cells (%) [10]: 23%
Population Pyknosed Nuclei (%) [10]: 14%
Population Tubulin-Different-Phenotype (%) [10]: 12%
Total Cell Count [10]: 149
Population Apoptotic (%) [11]: 88%
Population Fragmented Nuclei (%) [11]: 29%
Population Healthy Nuclei (%) [11]: 35%
Population Hoechst High Intensity Objects (%) [11]: 12%
Population Membrane Permeable-Phenotype (%) [11]: 47%
Population Mitochondria Different-Phenotype (%) [11]: 65%
Population Mitotic Cells (%) [11]: 11%
Population Normal (%) [11]: 87%
Population Pyknosed Nuclei (%) [11]: 35%
Population Tubulin-Different-Phenotype (%) [11]: 62%
Total Cell Count [11]: 232
Population Apoptotic (%) [12]: 92%
Population Fragmented Nuclei (%) [12]: 30%
Population Hoechst High Intensity Objects (%) [12]: 6%
Population Mitochondria Different-Phenotype (%) [12]: 84%
Population Mitotic Cells (%) [12]: 7%
Population Normal (%) [12]: 93%
Population Pyknosed Nuclei (%) [12]: 34%
Population Tubulin-Different-Phenotype (%) [12]: 75%
Total Cell Count [12]: 131
